According to PMC7449315 (Journal for Immunotherapy of Cancer, 2020):
“And” between values parts separate entries of the source, which are not always exact repeats. Equal entries are not always repeated. Marks after values point to notes of the source that are not given here.

Columns and labels:
IDO1 = IDO1 (Homo sapiens, UniProt P14902); assay: IDO1 activity in ex vivo LPS-stimulated whole blood from M4112-treated patients
[1] = M4112 levels in plasma, liver and tumor of mice bearing MC38 tumors; assay type: in vivo; conditions: MC38 tumor-bearing mice
Outline: (§1)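 Female adult C57BL/6 mice were inoculated subcutaneously with 0.5×10^6 IDO1-expressing MC38 colon carcinoma cells. At average tumor volumes of about 200–250 mm3 they received a single oral dose of the test compound (30, 75 or 200 mg/kg) or vehicle. Plasma, liver and tumor were sampled at 1, 2, 4, 8 and 24 h. Drug, kynurenine and tryptophan were measured by LC-MS/MS, and the kynurenine:tryptophan ratio was derived. Data are mean±SEM.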

[2] = tested on: kynurenine and tryptophan in the plasma; assay: phase I trial: plasma kynurenine and tryptophan; assay type: in vivo, human
Outline: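 In this open-label dose-escalation study, patients received the test compound orally twice daily (100–800 mg, three per cohort, 28-day cycles). Plasma was collected on cycle 1 day 1 and day 15 (predose and 1, 2, 4 and 6 h postdose), day 8 (predose), and cycle 2 day 1 (predose and 2 h). Kynurenine and tryptophan were quantified by LC-MS/MS, ratios were calculated, and values were normalized to baseline.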

[3] = phase I trial: plasma pharmacokinetics; assay type: in vivo, human
Outline: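 Patients were dosed orally twice daily. Blood was sampled on cycle 1 days 1 and 15 (predose and 0.5, 1, 2, 3, 4, 6 and 8 h postdose), on day 8 (predose), and on cycle 2 day 1 (predose and 2 h). Plasma drug levels were measured by LC-MS/MS. Non-compartmental analysis gave Cmax, tmax and AUC0–8, dose-normalized values, predose concentrations and day 15/day 1 accumulation. Dose proportionality was tested with a power model.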

tumor IDO1 = tumor IDO1 (Mus musculus, UniProt P28776); assay type: in vivo; conditions: MC38 tumor-bearing mice; 30, 75 or 200 mg/kg
Outline: as §1

[4] = 100 to 600 mg two times per day, day 15
[5] = Cycle 1, day 1, 100 mg two times per day, n=3, geometric mean (CV%)
[6] = Cycle 1, day 1, 200 mg two times per day, n=3, geometric mean (CV%)
[7] = Cycle 1, day 1, 400 mg two times per day, n=3, geometric mean (CV%)
[8] = Cycle 1, day 1, 600 mg two times per day, n=3, geometric mean (CV%)
[9] = Cycle 1, day 1, 800 mg two times per day, n=3, geometric mean (CV%)
[10] = Cycle 1, day 8, 100 mg two times per day, n=3, geometric mean (CV%)
[11] = Cycle 1, day 8, 200 mg two times per day, n=3, geometric mean (CV%)
[12] = Cycle 1, day 8, 400 mg two times per day, n=3, geometric mean (CV%)
[13] = Cycle 1, day 8, 600 mg two times per day, n=3, geometric mean (CV%)
[14] = Cycle 1, day 8, 800 mg two times per day, n=3, geometric mean (CV%)
[15] = Cycle 1, day 15, 100 mg two times per day, n=3, geometric mean (CV%)
[16] = Cycle 1, day 15, 200 mg two times per day, n=3, geometric mean (CV%)
[17] = Cycle 1, day 15, 400 mg two times per day, n=3, geometric mean (CV%)
[18] = Cycle 1, day 15, 600 mg two times per day, n=3, geometric mean (CV%)
[19] = Cycle 1, day 15, 800 mg two times per day, n=1, individual value
[20] = Cycle 2, day 1, 100 mg two times per day, n=3, geometric mean (CV%)
[21] = Cycle 2, day 1, 200 mg two times per day, n=2, individual values
[22] = Cycle 2, day 1, 400 mg two times per day, n=3, geometric mean (CV%)
[23] = Cycle 2, day 1, 600 mg two times per day, n=2, individual values
[24] = Cycle 2, day 1, 800 mg two times per day, n=1, individual value

Chain of IDO1 (P14902 whole entry): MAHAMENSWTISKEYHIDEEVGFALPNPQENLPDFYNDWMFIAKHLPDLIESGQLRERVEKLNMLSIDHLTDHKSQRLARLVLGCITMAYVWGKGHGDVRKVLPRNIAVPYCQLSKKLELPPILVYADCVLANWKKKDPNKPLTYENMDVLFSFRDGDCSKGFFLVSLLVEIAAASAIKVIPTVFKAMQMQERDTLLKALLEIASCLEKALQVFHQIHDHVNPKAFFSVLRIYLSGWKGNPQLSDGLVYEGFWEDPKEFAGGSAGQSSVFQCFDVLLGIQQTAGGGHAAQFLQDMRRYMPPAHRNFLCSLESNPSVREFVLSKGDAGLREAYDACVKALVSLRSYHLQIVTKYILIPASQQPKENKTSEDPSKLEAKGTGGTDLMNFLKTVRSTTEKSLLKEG
Chain of tumor IDO1 (P28776 whole entry): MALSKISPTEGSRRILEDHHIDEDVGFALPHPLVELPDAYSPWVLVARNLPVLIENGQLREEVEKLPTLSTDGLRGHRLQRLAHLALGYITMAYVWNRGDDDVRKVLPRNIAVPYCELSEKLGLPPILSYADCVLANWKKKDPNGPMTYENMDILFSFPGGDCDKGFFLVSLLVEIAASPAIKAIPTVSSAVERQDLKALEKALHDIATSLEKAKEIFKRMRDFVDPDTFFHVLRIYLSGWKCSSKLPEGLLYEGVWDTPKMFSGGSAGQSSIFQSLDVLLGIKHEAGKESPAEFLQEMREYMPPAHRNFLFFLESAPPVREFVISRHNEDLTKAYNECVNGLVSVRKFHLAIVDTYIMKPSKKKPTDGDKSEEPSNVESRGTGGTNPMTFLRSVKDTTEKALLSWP

Compound: NS(=O)(=O)[C@H]1CC[C@](F)(CC[C@H]2c3ccccc3-c3cncn32)CC1 [M4112]
- IDO1 activity inhibited (IDO1; 800 mg two times per day, throughout the dosing interval): Approximately 90%
- IDO1 inhibition in ex vivo stimulated blood (IDO1; across all doses tested): rapid onset of IDO1 inhibition
- time of maximum IDO1 inhibition (IDO1; post-M4112 administration): 1 to 4 h
- dose dependence of IDO1 inhibition (IDO1; steady state): trend toward dose-dependent IDO1 inhibition
- exposure to M4112 in the liver compared with both the plasma and the tumor [1]: approximately 10 fold
- concentration of M4112 in the tumor by 24 hours post-treatment ([1]; single oral dose): decreased to baseline levels
- time at which the concentration of M4112 in the tumor peaked ([1]; single oral dose 30, 75 or 200 mg/kg, post-treatment): 1 to 2 h
- plasma kynurenine:tryptophan ratio ([2]; cycle 1 day 1, after 6 hours): decrease
- decrease in plasma kynurenine levels ([2]; day 1 of cycle 1, up to 6 hours after the first dose, all dose levels): 12%–35
- plasma tryptophan levels ([2]; day 1 of cycle 1, 200 mg two times per day and above): increased
- plasma kynurenine levels ([2]; day 15 of cycle 1): returned to at least baseline levels
- increase of mean exposure with dose [3, 4]: greater than dose-proportional
- slope estimate of dose proportionality (power model) [3, 4]: 1.46–1.67
- accumulation / autoinduction following two times per day dosing ([3]; 100–600 mg dose range): no appreciable accumulation or evidence of autoinduction
- AUC0–8 [3, 5]: 3550 (14.4) ngxh/mL
- AUC0–8/dose [3, 5]: 35.5 (14.4) ngxh/mL/mg
- Cmax [3, 5]: 806 (9.9) ng/mL
- Cmax/dose [3, 5]: 8.06 (9.9) ng/mL/mg
- tmax ([3]; Cycle 1, day 1, 100 mg two times per day, n=3, median (min, max)): 1.08 (1.08, 2.12) hours
- AUC0–8 [3, 6]: 8740 (13.6) ngxh/mL
- AUC0–8/dose [3, 6]: 43.7 (13.6) ngxh/mL/mg
- Cmax [3, 6]: 2110 (13.6) ng/mL
- Cmax/dose [3, 6]: 10.5 (13.6) ng/mL/mg
- tmax ([3]; Cycle 1, day 1, 200 mg two times per day, n=3, median (min, max)): 2.10 (2.07, 3.08) hours
- AUC0–8 [3, 7]: 27,700 (21.4) ngxh/mL
- AUC0–8/dose [3, 7]: 69.1 (21.4) ngxh/mL/mg
- Cmax [3, 7]: 7670 (39.6) ng/mL
- Cmax/dose [3, 7]: 19.2 (39.6) ng/mL/mg
- tmax ([3]; Cycle 1, day 1, 400 mg two times per day, n=3, median (min, max)): 1.08 (1.07, 1.08) hours
- AUC0–8 [3, 8]: 50,400 (7.7) ngxh/mL
- AUC0–8/dose [3, 8]: 84.0 (7.7) ngxh/mL/mg
- Cmax [3, 8]: 11,700 (24.6) ng/mL
- Cmax/dose [3, 8]: 19.6 (24.6) ng/mL/mg
- tmax ([3]; Cycle 1, day 1, 600 mg two times per day, n=3, median (min, max)): 1.00 (0.97, 1.07) hours
- AUC0–8 [3, 9]: 14,600 (85.1) ngxh/mL
- AUC0–8/dose [3, 9]: 18.2 (85.1) ngxh/mL/mg
- Cmax [3, 9]: 2770 (83.6) ng/mL
- Cmax/dose [3, 9]: 3.47 (83.6) ng/mL/mg
- tmax ([3]; Cycle 1, day 1, 800 mg two times per day, n=3, median (min, max)): 2.08 (2.07, 4.12) hours
- Cpre [3, 10]: 156 (58.2) ng/mL
- Cpre/dose [3, 10]: 1.56 (58.2) ng/mL/mg
- Cpre [3, 11]: 96.5 (85.0) ng/mL
- Cpre/dose [3, 11]: 0.482 (85.0) ng/mL/mg
- Cpre [3, 12]: 1240 (51.6) ng/mL
- Cpre/dose [3, 12]: 3.11 (51.6) ng/mL/mg
- Cpre [3, 13]: 4410 (54.5) ng/mL
- Cpre/dose [3, 13]: 7.35 (54.5) ng/mL/mg
- Cpre [3, 14]: 5200 (105.4) ng/mL
- Cpre/dose [3, 14]: 6.50 (105.4) ng/mL/mg
- AUC0–8 [3, 15]: 4790 (25.4) ngxh/mL
- AUC0–8/dose [3, 15]: 47.9 (25.4) ngxh/mL/mg
- Cmax [3, 15]: 975 (34.9) ng/mL
- Cmax/dose [3, 15]: 9.75 (34.9) ng/mL/mg
- Cpre [3, 15]: 221 (20.5) ng/mL
- Cpre/dose [3, 15]: 2.21 (20.5) ng/mL/mg
- tmax ([3]; Cycle 1, day 15, 100 mg two times per day, n=3, median (min, max)): 3.08 (2.12, 4.13) hour
- AUC0–8 [3, 16]: 7580 (11.5) ngxh/mL
- AUC0–8/dose [3, 16]: 37.9 (11.5) ngxh/mL/mg
- Cmax [3, 16]: 1720 (20.5) ng/mL
- Cmax/dose [3, 16]: 8.58 (20.5) ng/mL/mg
- Cpre [3, 16]: 199 (53.9) ng/mL
- Cpre/dose [3, 16]: 0.997 (53.9) ng/mL/mg
- tmax ([3]; Cycle 1, day 15, 200 mg two times per day, n=3, median (min, max)): 2.10 (1.00, 6.08) hour
- AUC0–8 [3, 17]: 31,500 (28.8) ngxh/mL
- AUC0–8/dose [3, 17]: 78.8 (28.8) ngxh/mL/mg
- Cmax [3, 17]: 6560 (27.4) ng/mL
- Cmax/dose [3, 17]: 16.4 (27.4) ng/mL/mg
- Cpre [3, 17]: 1630 (45.7) ng/mL
- Cpre/dose [3, 17]: 4.08 (45.7) ng/mL/mg
- tmax ([3]; Cycle 1, day 15, 400 mg two times per day, n=3, median (min, max)): 1.08 (0.50, 3.00) hour
- AUC0–8 [3, 18]: 59,500 (12.7) ngxh/mL
- AUC0–8/dose [3, 18]: 99.2 (12.7) ngxh/mL/mg
- Cmax [3, 18]: 12,100 (2.2) ng/mL
- Cmax/dose [3, 18]: 20.2 (2.2) ng/mL/mg
- Cpre [3, 18]: 3380 (42.4) ng/mL
- Cpre/dose [3, 18]: 5.63 (42.4) ng/mL/mg
- tmax ([3]; Cycle 1, day 15, 600 mg two times per day, n=3, median (min, max)): 1.03 (0.93, 2.17) hour
- AUC0–8 [3, 19]: 93,200† ngxh/mL
- AUC0–8/dose [3, 19]: 116† ngxh/mL/mg
- Cmax [3, 19]: 21,100† ng/mL
- Cmax/dose [3, 19]: 26.4† ng/mL/mg
- Cpre [3, 19]: 9810† ng/mL
- Cpre/dose [3, 19]: 12.3† ng/mL/mg
- tmax [3, 19]: 2.00† hour
- Cpre [3, 20]: 128 (67.7) ng/mL
- Cpre/dose [3, 20]: 1.28 (67.7) ng/mL/mg
- Cpre [3, 21]: 83.3 ng/mL and 85.2 ng/mL
- Cpre/dose [3, 21]: 0.417 ng/mL/mg and 0.426 ng/mL/mg
- Cpre [3, 22]: 957 (72.1) ng/mL
- Cpre/dose [3, 22]: 2.39 (72.1) ng/mL/mg
- Cpre [3, 23]: 1910 ng/mL and 2560 ng/mL
- Cpre/dose [3, 23]: 3.18 ng/mL/mg and 4.27 ng/mL/mg
- Cpre [3, 24]: 8560† ng/mL
- Cpre/dose [3, 24]: 10.7† ng/mL/mg
- tmax ([3]; across all dose levels on both days 1 and 15, approximately): 1 to 3 h
- M4112 exposure of the 800 mg two times per day cohort ([3]; cycle 1, day 1): initially lower than that of the other dose groups
- kynurenine:tryptophan ratio in the liver and plasma (tumor IDO1): dose-dependent reduction
